KDM4C inh = inhibitors of GASC-1 (KDM4C) histone demethylase, primary screen, biochemical, single concentration HTS | Lysine-specific demethylase 4C (Homo sapiens), Q9H3R0 | GST-KDM4C 2-372, H3K9me3 peptide, LANCE TR-FRET | inhibition, % at 12.5 µM | hit rate 0.15% among 96,000 | AID 720574, 2013;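 active = mean replicate inhibition above about 25%, with at least 55% of replicates also reaching it, limit read from the data, passing the limit was not always enough; inconclusive = only one of those two conditions met; inactive = neither condition met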
Target sequence (Q9H3R0 2-372 limits assumed): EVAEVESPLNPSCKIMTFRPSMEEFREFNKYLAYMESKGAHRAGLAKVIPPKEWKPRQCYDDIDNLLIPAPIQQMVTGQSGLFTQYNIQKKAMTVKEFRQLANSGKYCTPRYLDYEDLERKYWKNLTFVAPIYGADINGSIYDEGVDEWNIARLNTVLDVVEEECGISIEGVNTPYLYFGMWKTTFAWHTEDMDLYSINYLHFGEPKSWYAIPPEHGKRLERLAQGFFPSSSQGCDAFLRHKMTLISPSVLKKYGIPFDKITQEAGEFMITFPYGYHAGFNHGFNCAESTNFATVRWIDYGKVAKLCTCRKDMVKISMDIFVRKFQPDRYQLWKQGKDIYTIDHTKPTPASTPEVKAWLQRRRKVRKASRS
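Test system – GST-tagged GASC-1 (JMJD2C) catalytic fragment, aa 2-372 · Medium – HEPES buffer, pH 7.5, plus ascorbate · Reagent – H3K9me3 peptide with Fe(II)/2OG · Compound – one test concentration per compound · Timing – 30 min reaction, 60 min detection, RT · Technique – TR-FRET with Eu antibody and ULight streptavidin, EDTA stop · Read-out basis – inhibition from TR-FRET ratio decrease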
T cruzi growth-1 = T. cruzi intracellular proliferation inhibitors, primary screen, cell-based, beta-gal Tulahuen parasites, NIH3T3 host, luminescence; T. cruzi beta-gal in NIH3T3, GalScreen luminescence, 90 h; inhibition, % at 8.34 µM; hit rate 5.9% among 77,000; AID 624255, 2012;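 active = mean inhibition above about 93%, with at least 55% of replicates each passing it, limit read from the data, passing the limit was not always enough; inconclusive = only one of those two conditions holds; inactive = neither condition holds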
IDH1 mut inh = inhibitors of IDH1 R132H reductase, primary screen, biochemical, plate reader, single point; inhibition, % at 10 µM; hit rate 0.18% among 70,000; AID 624101, 2012; diaphorase/resazurin fluorescence, 60 min; Isocitrate dehydrogenase [NADP] cytoplasmic (Homo sapiens), O75874; in the data active = inhibition above about 34%; inconclusive = no clear call, values can overlap the other calls; inactive = below about 11%;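 note: 0% = DMSO and 100% = no enzyme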
T cruzi growth-2 = T. cruzi intracellular proliferation inhibitors, confirmation, cell-based, NIH3T3 host, beta-gal parasite, luminescence, cherry-pick. shares compounds with T cruzi growth-1. T. cruzi beta-gal in NIH3T3, GalScreen luminescence, 90 h. inhibition, % at 8.35 µM. hit rate 72% among 5,600. AID 651739, 2012;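 active = mean replicate inhibition above about 95% and at least 55% of replicates individually reaching it, limit read from the data; inconclusive = only one of the two criteria is met; inactive = neither criterion is met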
T cruzi growth-3 = inhibitors of intracellular T. cruzi replication, confirmation, NIH3T3 host cells, beta-gal parasites, cherry-pick, set 2; shares compounds with T cruzi growth-1; T. cruzi beta-gal in NIH3T3, GalScreen luminescence, 90 h; inhibition, % at 2.09 µM; hit rate 21% among 5,600; AID 651740, 2012;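 active = mean inhibition above about 95%, with at least 55% of replicates also reaching it, limit read from the data; inconclusive = meets just one of the two conditions; inactive = meets neither condition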;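 note: plate controls were neutral control median for no effect and positive control median for full effect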
3T3 cytotox = cytotoxicity in mouse NIH/3T3 fibroblasts, confirmation, cytotoxicity control for T. cruzi proliferation inhibitor project, cell-based, cherry-pick, single point. hit rate 14% among 5,600. shares compounds with T cruzi growth-1. NIH/3T3 viability, CellTiter-Glo ATP luminescence, 90 h. cytotoxicity (signal decrease), % at 8.35 µM. AID 651742, 2012;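 active = mean signal decrease across replicates above about 35% based on untreated-well scatter, with enough replicates individually passing, limit read from the data; inconclusive = no rule stated though some were filed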;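 note: 0% = median of neutral control wells and 100% = median of positive control wells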
3T3 cytotox 2 = NIH/3T3 fibroblast cytotoxicity, confirmation, cytotoxicity control, cell-based, cherry-pick, single point, set 2. shares compounds with T cruzi growth-1. NIH/3T3 viability, CellTiter-Glo ATP luminescence, 90 h. inhibition, % at 24.9 µM. hit rate 56% among 5,600;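 active = mean loss of cell viability signal at or above a set limit, and enough replicates individually reaching it; inconclusive = meets only the mean limit or only the replicate share; inactive = meets neither condition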;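 note: 0% = median of neutral control wells and 100% = median of positive control wells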
An asterisk follows results filed as active. Many of the other results were omitted from the sample, so hits are more common in it than they were.

C[C@@H]1CCCCO[C@@H](CN(C)C(=O)C2CCCCC2)[C@@H](C)CN([C@H](C)CO)C(=O)c2cc(NC(=O)Nc3ccc(F)cc3)ccc2O1 was read as KDM4C inh 1 and T cruzi growth-1 12.
`Cc1nnc(SCC(=O)Nc2c(C)n(C)n(-c3ccccc3)c2=O)s1` gave IDH1 mut inh 0.
Cc1cc(C(=O)NN2C3CSC2CS3)no1 was read as IDH1 mut inh 1.
For Cc1ccc(-c2ccc([C@H]3[C@H](CO)N4CCCCN(S(=O)(=O)c5cccc(C)c5)C[C@@H]34)cc2)cc1 the results were T cruzi growth-1 55.
For O=C(CCN1CCCCC1)NCC[C@H]1CC[C@H](NC(=O)C2CCOCC2)[C@@H](CO)O1 the results were KDM4C inh -1, T cruzi growth-1 11 and IDH1 mut inh 0.
Screening COCC(=O)N(C)C[C@H]1Oc2cc(C#CCC3CCCC3)ccc2S(=O)(=O)N([C@@H](C)CO)C[C@@H]1C returned KDM4C inh 0 and IDH1 mut inh 4.
`COc1ccc(OC)c(NC(=O)CSc2nnc(-c3ccccc3)n2C)c1` gave IDH1 mut inh 0.
COc1c(OC)c2c(C)cccc2oc1=O was read as IDH1 mut inh 0.
Screening C[C@@H]1CCCCO[C@H](CN(C)C(=O)Nc2ccc(C(F)(F)F)cc2)[C@@H](C)CN([C@H](C)CO)C(=O)c2cc(NC(=O)c3ccccc3)ccc2O1 returned KDM4C inh -1 and T cruzi growth-1 54.
C[C@@H]1CCCCO[C@@H](CN(C)Cc2ccc(Cl)c(Cl)c2)[C@@H](C)CN([C@H](C)CO)C(=O)c2cc(NS(=O)(=O)c3cccs3)ccc2O1 was read as KDM4C inh -1, T cruzi growth-1 115*, IDH1 mut inh 1, T cruzi growth-2 97*, T cruzi growth-3 84, 3T3 cytotox -4 and 3T3 cytotox 2 50*.
For CC(=O)N(C)C[C@@H]1Oc2cc(Br)ccc2S(=O)(=O)N([C@H](C)CO)C[C@H]1C the results were KDM4C inh 1, T cruzi growth-1 9 and IDH1 mut inh 2.
`C[C@H]1CN([C@@H](C)CO)S(=O)(=O)c2ccc(C#CCC3CCCC3)cc2O[C@@H]1CN(C)C` gave T cruzi growth-1 73 and IDH1 mut inh -1.
CC1(C)CC(=O)C2=C(C1)N(Cc1cccnc1)C(=O)C2(NC(=O)c1ccc(Cl)cc1Cl)C(F)(F)F (stereo unspecified) was read as IDH1 mut inh -1.
CC(C)NC(=O)N(C)C[C@H]1Oc2ccc(NS(=O)(=O)c3ccc(F)cc3)cc2C(=O)N([C@@H](C)CO)C[C@@H]1C was read as KDM4C inh -3, T cruzi growth-1 13 and IDH1 mut inh 1.
`CN(C)C(=O)c1ccc(-c2ccc([C@H]3[C@@H](CO)N4CCCCN(S(C)(=O)=O)C[C@@H]34)cc2)cc1` gave KDM4C inh -1, T cruzi growth-1 98*, T cruzi growth-2 44, T cruzi growth-3 3, 3T3 cytotox -1 and 3T3 cytotox 2 5.
For O=C(N[C@@H]1CC[C@H](CCNC(=O)C2CCOCC2)O[C@@H]1CO)c1ccccn1 the results were KDM4C inh 0, T cruzi growth-1 -47 and IDH1 mut inh 0.
For COc1ccccc1C#Cc1ccc([C@@H]2[C@H](C#N)N(C(=O)C3CC3)[C@H]2CO)cc1 the results were KDM4C inh -1 and T cruzi growth-1 88.
Screening Cc1ccc(-c2ccc([C@H]3[C@@H](CO)N4CCCCN(C(=O)c5ccc(F)cc5)C[C@@H]34)cc2)cc1 returned KDM4C inh -1, T cruzi growth-1 113*, T cruzi growth-2 108*, T cruzi growth-3 86, 3T3 cytotox 26 and 3T3 cytotox 2 105*.
COc1ccc(C#Cc2ccc([C@H]3[C@@H](CO)N4CCCCN(C(=O)c5ccncc5)C[C@H]34)cc2)cc1 was read as KDM4C inh 1, T cruzi growth-1 101*, T cruzi growth-2 102*, T cruzi growth-3 63, 3T3 cytotox 26 and 3T3 cytotox 2 106*.
Screening CCCC1=C(C(=O)OCC)C(c2cccnc2)n2ncnc2N1 (stereo unspecified) returned IDH1 mut inh 0.
`COc1ccc(C#Cc2ccc3c(c2)O[C@@H](CN(C)C(=O)NC2CCCCC2)[C@H](C)CN([C@@H](C)CO)S3(=O)=O)cc1` gave KDM4C inh -4, T cruzi growth-1 inconclusive, IDH1 mut inh 0, T cruzi growth-2 100*, T cruzi growth-3 99*, 3T3 cytotox -30 and 3T3 cytotox 2 -3.
For C[C@H]1CN([C@@H](C)CO)C(=O)c2cccc(NC(=O)NC3CCCCC3)c2O[C@H]1CN(C)Cc1ccc(-c2ccccc2)cc1 the results were KDM4C inh 2 and T cruzi growth-1 74.
C[C@H](CO)N1C[C@H](C)[C@H](CN(C)Cc2cccc(C(F)(F)F)c2)Oc2ncc(C#Cc3ccccc3)cc2C1=O was read as KDM4C inh 0, T cruzi growth-1 99*, IDH1 mut inh 1, T cruzi growth-2 102*, T cruzi growth-3 86, 3T3 cytotox 8 and 3T3 cytotox 2 31*.
Screening COc1ccccc1C#Cc1ccc2c(c1)O[C@@H](CN(C)Cc1ccccc1)[C@H](C)CN([C@@H](C)CO)S2(=O)=O returned KDM4C inh -4, T cruzi growth-1 119*, IDH1 mut inh -3, T cruzi growth-2 87, T cruzi growth-3 112*, 3T3 cytotox 45* and 3T3 cytotox 2 42*.
Screening CN(C)C(=O)[C@@H]1[C@@H](CO)[C@@H]2Cn3c(ccc(-c4ccncc4)c3=O)[C@@H]2N1Cc1ccccc1 returned KDM4C inh 1 and T cruzi growth-1 6.
For COc1cc(Cl)c(C)cc1NC(=O)C(CC(C)C)N1C(=O)c2ccccc2C1=O (stereo unspecified) the results were IDH1 mut inh 3.
